# Measured values reported in paper PMC3290340 (Pigment cell & melanoma research, 2012).
# Legend:
# [1] = Body weight during i.p. treatment; format: in vivo, nude mice; conditions: 100 mg/kg
# [2] = system: UACC 903 xenografted melanoma tumors; assay: Xenografted UACC 903 melanoma tumor growth; format: in vivo, nude mice; conditions: UACC 903 xenograft, 100 mg/kg i.p. Mon/Wed/Fri, day 22
# How it was run: (§1)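 Female nude mice, 4-6 weeks old, injected s.c. above both rib cages with 5×10^6 UACC 903 or 2.5×10^6 1205 Lu cells in 0.2 ml DMEM/10% FBS. On day 6, randomized (n=5, 10 tumors per group). Dosed i.p. at 100 mg/kg in 50 μl DMSO (or DMSO alone) Mon/Wed/Fri for 3 weeks. Tumor dimensions by calipers; body weight monitored.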
# recombinant SPHK2 = target: T1, recombinant SPHK2 (Homo sapiens, UniProt Q9NRA0); assay: In vitro SphK activity assay with recombinant SPHK2; format: biochemical; conditions: Fig. 2B
# T1 sequence (Q9NRA0 1-654): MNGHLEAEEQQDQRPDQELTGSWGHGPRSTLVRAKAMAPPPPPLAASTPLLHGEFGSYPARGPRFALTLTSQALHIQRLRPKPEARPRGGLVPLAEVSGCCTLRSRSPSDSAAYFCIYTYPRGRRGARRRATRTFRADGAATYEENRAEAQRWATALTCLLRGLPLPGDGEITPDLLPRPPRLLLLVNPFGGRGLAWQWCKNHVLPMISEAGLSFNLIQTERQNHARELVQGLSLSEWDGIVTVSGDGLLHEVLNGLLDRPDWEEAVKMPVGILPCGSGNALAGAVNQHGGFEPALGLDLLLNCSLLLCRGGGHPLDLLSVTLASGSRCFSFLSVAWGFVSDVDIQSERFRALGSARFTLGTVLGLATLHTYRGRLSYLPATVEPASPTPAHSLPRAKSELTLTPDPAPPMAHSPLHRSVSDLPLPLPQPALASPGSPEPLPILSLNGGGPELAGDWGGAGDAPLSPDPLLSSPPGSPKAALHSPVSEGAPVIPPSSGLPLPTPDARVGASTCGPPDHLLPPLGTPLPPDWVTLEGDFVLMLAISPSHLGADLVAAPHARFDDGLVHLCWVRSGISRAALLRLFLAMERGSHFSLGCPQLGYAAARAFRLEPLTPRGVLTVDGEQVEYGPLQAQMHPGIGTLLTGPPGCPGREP
# UACC 903 cells [3] = assay: Cellular S-1-P and ceramide content by LC-MS-MS, UACC 903; format: cell-based, human; conditions: UACC 903, 2.5 and 5.0 μM, 48 hours
# How it was run: (§2)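 UACC 903 or 1205 Lu cells (2.0×10^6, triplicate dishes) in DMEM/10% FBS; after 24 h, PBS-washed and treated 48 h with 2.5 or 5.0 μM test compound or DMSO. Floating cells pelleted at 500 x g, 5 min, 4 °C, PBS-washed and pooled with scraped adherent cells. Extracts assayed by LC-MS-MS for sphingosine, S-1-P and ceramides.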
# recombinant SPHK1 = recombinant SPHK1 (Homo sapiens, UniProt Q9NYA1); assay: In vitro SphK activity assay with recombinant SPHK1; format: biochemical; conditions: recombinant protein, Fig. 2B
# recombinant SPHK1, sequence (Q9NYA1 whole entry): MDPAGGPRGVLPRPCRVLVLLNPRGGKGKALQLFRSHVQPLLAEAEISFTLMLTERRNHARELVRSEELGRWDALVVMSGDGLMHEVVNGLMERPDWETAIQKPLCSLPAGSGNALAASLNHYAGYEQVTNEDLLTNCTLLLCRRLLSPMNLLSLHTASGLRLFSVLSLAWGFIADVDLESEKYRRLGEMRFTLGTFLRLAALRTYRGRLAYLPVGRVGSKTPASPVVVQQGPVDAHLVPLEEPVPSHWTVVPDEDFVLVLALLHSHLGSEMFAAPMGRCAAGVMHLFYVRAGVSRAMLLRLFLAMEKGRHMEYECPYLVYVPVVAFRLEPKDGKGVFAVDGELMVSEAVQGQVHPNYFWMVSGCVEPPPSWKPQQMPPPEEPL
# UACC 903 melanoma cells = assay: MTS cell viability, UACC 903; format: cell-based, human
# How it was run: (§3)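 5×10^3 cells/well in DMEM/10% FBS, pre-grown 36 h (melanoma lines) or 72 h (FF2441 fibroblasts, FOM melanocytes). Then exposed to test compound (0.5–100 μM) or DMSO for 24, 48 or 72 h. Viability by MTS relative to vehicle-treated cells; IC50 fitted per line. Melanoma values also averaged across the six melanoma lines.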
# A375M melanoma cells = assay: MTS cell viability, A375M; format: cell-based, human; conditions: value of the text (Fig. 3A, 72 hours)
# How it was run: as §3
# [4] = system: 1205 Lu xenografted melanoma tumors; assay: Xenografted 1205 Lu melanoma tumor growth; format: in vivo, nude mice; conditions: 1205 Lu xenograft, 100 mg/kg i.p. Mon/Wed/Fri, day 21
# How it was run: as §1
# UACC 903 cells [5] = assay: Caspase-3/7 activity; format: cell-based, human; conditions: UACC 903, 72 hours, tested 1, 2.5, 5.0 μM
# How it was run: (§4)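 UACC 903, A375M or 1205 Lu cells (5×10^3/well, 96-well) exposed 72 h to test compound or DMSO. Caspase-3/7 substrate Z-DEVD-R110 (Apo-ONE kit) added 4 h before the end of treatment. Read-out is fold increase in caspase-3/7 activity over DMSO-treated cells. At least 3 independent experiments, SEM.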
# 1205 Lu cells [6] = assay: Caspase-3/7 activity; format: cell-based, human; conditions: 72 hours, tested 1, 2.5, 5.0 μM
# How it was run: as §4
# 1205 Lu cells [7] = assay: Cellular S-1-P and ceramide content by LC-MS-MS, 1205 Lu; format: cell-based, human; conditions: 48 hours
# How it was run: as §2
# UACC 903 cells [8] = assay: Cell cycle analysis; format: cell-based, human; conditions: 72 h
# How it was run: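 1.5×10^6 UACC 903 cells grown in 100-mm dishes, then treated 72 h with 1, 2.5 or 5.0 μM test compound or DMSO. Floating plus adherent cells collected by trypsinization and stained 30 min at 4 °C (propidium iodide 100 μg/ml, RNase A 20 μg/ml, Triton X-100 3 μg/mL in 0.1% sodium citrate). Phase distribution by FACScan.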
# 1205 Lu melanoma cells = assay: MTS cell viability, 1205 Lu; format: cell-based, human; conditions: value of the text (Fig. 3A, 72 hours)
# How it was run: as §3
# A375M cells = assay: Caspase-3/7 activity; format: cell-based, human; conditions: 72 hours, tested 1, 2.5, 5.0 μM
# How it was run: as §4
# [9] = system: CYCLIN D1 in UACC 903 cells; assay: Western blot of CYCLIN D1; format: cell-based, human; conditions: 72 h; for Decrease in CYCLIN D1 expression: compared to DMSO
# How it was run: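 UACC 903 cells treated 72 h with test compound or DMSO and lysed in HEPES pH 7.5 buffer with protease/phosphatase inhibitors. Lysates cleared at 10,000 x g, 10 min, 4 °C; 30 μg protein per lane. Blotted to PVDF and detected by ECL. Band intensity densitometry given as percent change versus DMSO-treated cells.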
# melanoma cells = assay: MTS cell viability, average/range over the melanoma cell lines; format: cell-based, human
# How it was run: as §3
# [10] = UACC 903, 2.5 μM, compared to DMSO
smiles,measurement,setting,value
"Oc1ccc(Nc2nc(-c3ccc(Cl)cc3)cs2)cc1 [SKI-II, 2-(p-hydroxyanilino)-4-(p-chlorophenyl) thiazole]",Body weight change,[1],No weight changes
same,Difference in tumor volume between vehicle control and treatment group,[2],no effect on tumor growth
same,Inhibition of SPHK2 activity,recombinant SPHK2; recombinant protein,effective at inhibiting
same,Selectivity SPHK1 versus SPHK2,recombinant SPHK2; recombinant proteins,slightly enhanced selectivity to SPHK2
same,Effect on cellular S-1-P,UACC 903 cells [3],did not effect
same,Effect on cellular ceramide levels,UACC 903 cells [3],did not effect
same,Inhibition of SPHK1 activity,recombinant SPHK1,effective at inhibiting
O=C(N/N=C/c1c(O)ccc2ccccc12)c1cc(-c2ccc3ccccc3c2)n[nH]1 [SKI-I],Body weight change,[1],No weight changes
same,Difference in tumor volume between vehicle control and treatment group,[2],~ 40%
same,Reduction of cell viability,"UACC 903 melanoma cells; UACC 903, 5 μM, 72 hours",50%
same,IC50,"UACC 903 melanoma cells; UACC 903, value of the text (Fig. 3A, 72 hours)",5.72 ± 0.35 µM
same,IC50,A375M melanoma cells,1.3 ± 0.27 µM
same,Difference in tumor volume between vehicle control and treatment group,[4],~ 26%
same,Concentration of maximal caspase-3/7 activity,UACC 903 cells [5],5 µM
same,Concentration of maximal caspase-3/7 activity,1205 Lu cells [6],5 µM
same,Effect on cellular S-1-P,1205 Lu cells [7],no significant change
same,Effect on cellular ceramide levels,1205 Lu cells [7],increased
same,Fold decrease of the G0/G1 cell population,UACC 903 cells [8]; [10],2.4 fold
same,Fold increase of the G2/M population,UACC 903 cells [8]; [10],2.5 fold
same,G2/M cell population,"UACC 903 cells [8]; UACC 903, 5 μM",below detectable levels
same,Effect on cellular ceramide levels,UACC 903 cells [3],induced
same,IC50,1205 Lu melanoma cells,4.89 ± 0.63 µM
same,Concentration of maximal caspase-3/7 activity,A375M cells,2.5 µM
same,Decrease in CYCLIN D1 expression,"[9]; UACC 903, 1 μM",86.1%
same,Decrease in CYCLIN D1 expression,"[9]; UACC 903, 2.5 μM",97.1%
same,CYCLIN D1 levels,"[9]; UACC 903, 5 μM",almost undetectable
same,Fold more effective than SKI-II (average IC50 values),melanoma cells; SKI-I compared to SKI-II,~ 10 fold
same,IC50,"melanoma cells; read-out: Average IC50 for melanoma cells, 24 h treatment",20.6 µM
